Variants at the floor of the assay were thinned out.
B1: tRNA (parent)
chain: GUUCCGUUGGCGUAAUGGUAACGCGUCUCCCUCCUAAGGAGAAGACUGCGGGUUCGAGUCCCGUACGGAACG

Variants of: B1
Experiment: yeast fitness relative to wild type (ratio to wild type); higher = fitter; tRNA-Arg(CCU), competitive growth, 37 C, YPD
Method in brief: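 Gene amplicons from the start population and from each of six end populations were read by 100-nucleotide paired-end sequencing. Those end populations came from pooled Saccharomyces cerevisiae strains carrying tRNA-Arg(CCU) gene variants at the native locus, competed in YPD at 37°C for 24 hours. Fitness relative to wild type was worked out from changes in genotype frequencies. Genotypes needed ≥ 100 starting reads, and estimates < 0.5 were set to 0.5.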

Question: Which yeast fitness does the source give for GUUCCGUUGGCGAAAUGGUAACGUGUCUCCCUCCUAAGGAGAAGACUGCGGGUUCGAGCCCCGUACAGAACG [U13A C24U U59C G67A] here?
Answer: The yeast fitness was at most 0.5.

Question: For GUUCCGUUGGCGAAAUGGUAACGCGUAUCCCUCCUCAGGAGUAGACUGCGGGUUCGAGUCCCGGACGGAACG [U13A C27A A36C A42U U64G], which yeast fitness is on record?
Answer: Its yeast fitness is at most 0.5.

Question: For GUUCCGUUGGCGAAAUGGUAACGCGUAUCCCUCCUGAGGAGCAGACUGCGGGUUCGAGUCCCGUACGGAACG [U13A C27A A36G A42C], which yeast fitness is on record?
Answer: Its yeast fitness is at most 0.5.

Question: For GUUCCGUUGGCGAAAUGGUAACGCGUAUCCCUCCUAAGGAGAAGACUGCGGGUUCGAGUCUCGUAUGGAACG [U13A C27A C61U C66U], which yeast fitness is on record?
Answer: Its yeast fitness is at most 0.5.

Question: Which yeast fitness does the source give for GUUCCGUUGGCGAAAUGGUAACGCGUGUCCCUCCUAAGGAGAAGACUGCGGGUUCGAGUCCCGUACGGAACG [U13A C27G] here?
Answer: The yeast fitness was 0.621.

Question: Which yeast fitness does the source give for GUUCCGUUGGCGAAAUGGUAACGCGUGUCCCUCCUAAGGAGUAGACUGCGGGUUCGAGUCCCGUACGGAACG [U13A C27G A42U] here?
Answer: The yeast fitness was 0.671.

Question: Which yeast fitness does the source give for GUUCCGUUGGCGAAAUGGUAACGCGUGUCCCUCCUAAGGAGACGUCUGCGGGUUCGAGUCCCGCACGGAACG [U13A C27G A43C A45U U64C] here?
Answer: Its yeast fitness is 0.582.

Question: With GUUCCGUUGGCGAAAUGGUAACGCGUGUCCCUCGUAAGGAGAAGACUCCGGGUUCGAGUCCCGUACGGAACG [U13A C27G C34G G48C] as the variant, how does the yeast fitness read?
Answer: The yeast fitness was at most 0.5.

Question: With GUUCCGUUGGCGAAAUGGUAACGCGUGUCCCUCCUAAGGAGAAGACUGCGGGUUCGAGCCCCGUACGGAACG [U13A C27G U59C] as the variant, how does the yeast fitness read?
Answer: The yeast fitness was at most 0.5.

Question: For GUUCCGUUGGCGAAAUGGUAACGCGUUUCCCUCCUACGGAGAAGACUGCGGGUUCGAGUCUCGUACGGAACG [U13A C27U A37C C61U], which yeast fitness is on record?
Answer: The yeast fitness was at most 0.5.

Question: For GUUCCGUUGGCGAAAUGGUAACGCGUUUCCCUCCUAAGGAGAAGACUGCGGGUUCGAGUCCCGUACGGUACG [U13A C27U A69U], which yeast fitness is on record?
Answer: Its yeast fitness is 0.864.

Question: With GUUCCGUUGGCGAAAUGGUAACGCGUUUCCCUCCUAAGGAGAAGACUGCGGGUUCGAGUCCCGUACGGAUCG [U13A C27U A70U] as the variant, how does the yeast fitness read?
Answer: The yeast fitness was 0.867.

Question: Which yeast fitness does the source give for GUUCCGUUGGCGAAAUGGUAACGCGUUUCCUUCCUAAGGAGAAGACUGCGGGUUCGAGUCCCGUACGGAACG [U13A C27U C31U] here?
Answer: The yeast fitness was 0.673.

Question: Which yeast fitness does the source give for GUUCCGUUGGCGAAAUGGUAACGCGUUUCCCUCCUAAGGAGAAGACUGCGGGUUCGAGUCCCGCACGGAACG [U13A C27U U64C] here?
Answer: Its yeast fitness is 0.937.

Question: With GUUCCGUUGGCGAAAUGGUAACGCGUCUGCCUCCUAAGGAGAGGACUGCGGGUUCGAGUCCCGUACAGAACG [U13A C29G A43G G67A] as the variant, how does the yeast fitness read?
Answer: The yeast fitness was at most 0.5.

Question: Which yeast fitness does the source give for GUUCCGUUGGCGAAAUGGUAACGCGUCUGCCUCCUAAGGAGAAGAGUGCGGGUUCGAGUCCCGUACGGAACG [U13A C29G C46G] here?
Answer: The yeast fitness was 0.583.

Question: Which yeast fitness does the source give for GUUCCGUUGGCGAAAUGGUAACGCGUCUUCCUCCUAAGGAGAAGACUGCGGGUUCGAGUCCCGUACGGAACG [U13A C29U] here?
Answer: The yeast fitness was 0.786.

Question: Which yeast fitness does the source give for GUUCCGUUGGCGAAAUGGUAACGCGUCUUCUUCCUAAGGAGAAGACUGCCGGUUCGAGUCCCGUACGGAACG [U13A C29U C31U G50C] here?
Answer: The yeast fitness was 0.508.

Question: For GUUCCGUUGGCGAAAUGGUAACGCGUCUCAUUCCUAAGGAGACGACUGCGGGUUCGAGUCCCGUACGGAACG [U13A C30A C31U A43C], which yeast fitness is on record?
Answer: Its yeast fitness is 0.942.

Question: Which yeast fitness does the source give for GUUCCGUUGGCGAAAUGGUAACGCGUCUCGCUCCUAAGGAGAAGACUGCGGGUUCGAGUCCCGUACGGAACG [U13A C30G] here?
Answer: The yeast fitness was 0.584.

Question: With GUUCCGUUGGCGAAAUGGUAACGCGUCUCUCUCCUAAGGAGAAGACUGCGGGUUCGAGUCCCGUACGGAACG [U13A C30U] as the variant, how does the yeast fitness read?
Answer: Its yeast fitness is 0.802.

Question: With GUUCCGUUGGCGAAAUGGUAACGCGUCUCUCUCCUAAGGAGAAGCCUGCGGGUUCGAGUCCCGUACGGAACG [U13A C30U A45C] as the variant, how does the yeast fitness read?
Answer: The yeast fitness was 0.611.

Question: Which yeast fitness does the source give for GUUCCGUUGGCGAAAUGGUAACGCGUCUCUCUCCUAAGGAGAAGACUGCGGGUUGGACUCCCGUACGGAACG [U13A C30U C55G G58C] here?
Answer: Its yeast fitness is 0.56.

Question: Which yeast fitness does the source give for GUUCCGUUGGCGAAAUGGUAACGCGUCUCUCUCCUAAGCAGAAGACUGCGGGUUGGAGUCCCGUACGGAACG [U13A C30U G39C C55G] here?
Answer: The yeast fitness was 0.545.

Question: Which yeast fitness does the source give for GUUCCGUUGGCGAAAUGGUAACGCGUCUCCAUCCUAAGGAGAAAACUGCGGGUUCGGGUCCCGUACGGAACG [U13A C31A G44A A57G] here?
Answer: Its yeast fitness is at most 0.5.

Question: Which yeast fitness does the source give for GUUCCGUUGGCGAAAUGGUAACGCGUCUCCGUCCUAAGGAGAAGACUGCGGGUUCGAGUCCCGUACGGAACG [U13A C31G] here?
Answer: The yeast fitness was 1.05.

Question: Which yeast fitness does the source give for GUUCCGUUGGCGAAAUGGUAACGCGUCUCCGUCCUAAGGAGAAGAGUGCGGGUUCGAGUCCCGUACGGCACG [U13A C31G C46G A69C] here?
Answer: Its yeast fitness is at most 0.5.

Question: Which yeast fitness does the source give for GUUCCGUUGGCGAAAUGGUAACGCGUCUCCUUCCUAAGGUGAAGACUGCGGGUUCGAGUCCCGUACGGAACG [U13A C31U A40U] here?
Answer: Its yeast fitness is 1.04.

Question: Which yeast fitness does the source give for GUUCCGUUGGCGAAAUGGUAACGCGUCUCCUUCCUAAGGAGAAGAAUGCGGGUUCGAGUCCCGUACGGAACG [U13A C31U C46A] here?
Answer: The yeast fitness was 0.665.

Question: With GUUCCGUUGGCGAAAUGGUAACGCGUCUCCUUCCUAAGGAGAAGACUGUGGGUUCGAGUCCCGUAAAGAACG [U13A C31U C49U C66A G67A] as the variant, how does the yeast fitness read?
Answer: The yeast fitness was at most 0.5.

Question: Which yeast fitness does the source give for GUUCCGUUGGCGAAAUGGUAACGCGUCUCCCUACUUAGGAGAAGACUGCGGGUUCGAGUCCCGUACGGACCG [U13A C33A A36U A70C] here?
Answer: Its yeast fitness is 0.518.

Question: With GUUCCGUUGGCGAAAUGGUAACGCGUCUCCCUGCUAGGGAGAAGACUGCGGGUUCGAGUCCCGUACGGAACG [U13A C33G A37G] as the variant, how does the yeast fitness read?
Answer: Its yeast fitness is at most 0.5.

Question: Which yeast fitness does the source give for GUUCCGUUGGCGAAAUGGUAACGCGUCUCCCUGCUAAGGGGAAGACUGCGGGUUCGAGUACCGUACGGAACG [U13A C33G A40G C60A] here?
Answer: The yeast fitness was at most 0.5.

Question: Which yeast fitness does the source give for GUUCCGUUGGCGAAAUGGUAACGCGUCUCCCUCGUAAGGAGAAGCCUGCGGGUUCGCGUCCCGUACGGAACG [U13A C34G A45C A57C] here?
Answer: The yeast fitness was at most 0.5.

Question: With GUUCCGUUGGCGAAAUGGUAACGCGUCUCCCUCGUAAGGAGAAGACUGCAGGUUCGAGUGUCGUACGGAACG [U13A C34G G50A C60G C61U] as the variant, how does the yeast fitness read?
Answer: The yeast fitness was at most 0.5.

Question: For GUUCCGUUGGCGAAAUGGUAACGCGUCUCCCUCUUGAGGAGAAGACUGCGGGUUCGAGUCCCGUACGGAACG [U13A C34U A36G], which yeast fitness is on record?
Answer: The yeast fitness was at most 0.5.

Question: Which yeast fitness does the source give for GUUCCGUUGGCGAAAUGGUAACGCGUCUCCCUCCUAAGGAGAAGAGUGCGGGUUCGAGUCCCCUAAGGAACG [U13A C46G G63C C66A] here?
Answer: Its yeast fitness is at most 0.5.

— the RNAGym collection of RNA variant scans (doi:10.1126/science.aae0568)
